Test results reported in paper PMC7704123 (Journal of natural products, 2020).

Assays:
Type in all cases: cell-based, human
[1] = tested on: MDA-MB-453 and SUM185PE cells; test: SRB assay, LAR subtype TNBC cell lines taken together; conditions: MDA-MB-453 and SUM185PE versus MDA-MB-231, HCC1806 and HCC70, Figure 7C
Summary of the method: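 Cells seeded at predetermined densities, left to adhere, then given test compound or DMSO vehicle for 48 h. Fixed, stained with sulforhodamine B, absorbance read at 560 nm. MDA-MB-453, MDA-MB-231 and SUM185PE were grown in IMEM with 5% FBS; HCC1806 and HCC70 in RPMI-1640 with 5% FBS. Proliferation taken relative to vehicle; GI50 by non-linear regression; three independent experiments, each in triplicate.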

[2] = tested on: mTORC1 signaling in MDA-MB-453 cells; test: Immunoblotting of mTORC1 signaling pathway; conditions: immunoblot
Summary of the method: (§1)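 Cells (IMEM, 5% FBS) exposed to 100 nM test compound, 100 nM oligomycin, 10 nM rapamycin or DMSO vehicle for 2, 6 or 18 h. Scraped whole-cell lysates with PMSF, Na3VO4 and protease inhibitors; 10 μg protein per lane on 10% Bis-Tris SDS-PAGE, PVDF transfer. Blots probed for phospho/total AKT S473, mTOR S2448, S6K T389, RPS6 S235/236, 4E-BP1 T37/46 and GAPDH; IRDye infrared detection; two independent experiments.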

[3] = tested on: mTORC1 signaling in MDA-MB-231 cells; test: Immunoblotting of mTORC1 signaling pathway; conditions: immunoblot
Summary of the method: as §1

[4] = 100 nM oligomycin, 2, 6 or 18 h

| Structure (SMILES) | growth of LAR cells as compared to other TNBC cell lines [1] | mTOR activity (RPS6 and S6K phosphorylation) [2, 4] | mTOR activity (RPS6 and S6K phosphorylation) [3, 4] | mTOR signaling ([2]; 10 nM rapamycin, 2, 6 or 18 h) | mTOR signaling ([3]; 10 nM rapamycin, 2, 6 or 18 h) |
| --- | --- | --- | --- | --- | --- |
| CC[C@H]1/C=C/C=C/C[C@@H](C)[C@H](O)[C@@](C)(O)C(=O)[C@@H](C)[C@H](O)[C@@H](C)C(=O)[C@@H](C)[C@H](O)[C@@H](C)/C=C/C(=O)O[C@@H]2[C@H](C)[C@H](CC1)O[C@]1(CC[C@H](C)[C@H](C[C@@H](C)O)O1)[C@H]2C [oligomycin] | selectively inhibited the growth | selectively inhibited mTOR activity | but not in the resistant MDA-MB-231 cells |  |  |
| CO[C@H]1C[C@@H]2CC[C@@H](C)[C@@](O)(O2)C(=O)C(=O)N2CCCC[C@H]2C(=O)O[C@H]([C@H](C)C[C@@H]2CC[C@@H](O)[C@H](OC)C2)CC(=O)[C@H](C)/C=C(\C)[C@@H](O)[C@@H](OC)C(=O)[C@H](C)C[C@H](C)/C=C/C=C/C=C/1C [Rapamycin] |  |  |  | inhibited mTOR signaling in both cell lines | inhibited mTOR signaling in both cell lines |
